pIC50, pKi: −log10 of the molar value. Values after ≈ are worked out from the molar mass of the structure shown. Active and inactive are the calls of the source. The rule behind the calls is not given here.
Columns and labels:
Trypanosoma cruzi [1] = assay: Effect on endogenous 24-ethyl-5,7-cholesta-dien-3beta-ol level in Trypanosoma cruzi epimastigotes at 20 uM; format: functional
Summary of the method: (§1)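 EP stock epimastigotes grown 120 h in LIT medium with 10% newborn calf serum at 28 °C, with or without compound at the stated concentration. Total lipids were extracted, and free sterols were separated from polar lipids by silicic acid column chromatography. Sterols were quantified by capillary gas-liquid chromatography and mass spectrometry and reported as mass percent of free sterols.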

Trypanosoma cruzi [2] = assay: Effect on endogenous 24-ethyl-5,7,22-cholesta-trien-3beta-ol level in Trypanosoma cruzi epimastigotes at 20 uM; format: functional; summary of the method: as §1
Trypanosoma cruzi [3] = assay: Effect on exogenous cholesterol level in Trypanosoma cruzi epimastigotes at 20 uM; format: functional; summary of the method: as §1
Trypanosoma cruzi [4] = assay: Effect on endogenous Ergosta-5,7-24(24')-trien-3beta-ol level in Trypanosoma cruzi epimastigotes at 20 uM; format: functional; summary of the method: as §1
Hexokinase [5] = target: T1, Hexokinase (Trypanosoma cruzi, UniProt Q8ST54); assay: Inhibition of Trypanosoma cruzi hexokinase in presence of ATP, 2 mM D-glucose and 3 mM MgCl2 by mixed inhibition assay
T1 sequence (Q8ST54 whole entry): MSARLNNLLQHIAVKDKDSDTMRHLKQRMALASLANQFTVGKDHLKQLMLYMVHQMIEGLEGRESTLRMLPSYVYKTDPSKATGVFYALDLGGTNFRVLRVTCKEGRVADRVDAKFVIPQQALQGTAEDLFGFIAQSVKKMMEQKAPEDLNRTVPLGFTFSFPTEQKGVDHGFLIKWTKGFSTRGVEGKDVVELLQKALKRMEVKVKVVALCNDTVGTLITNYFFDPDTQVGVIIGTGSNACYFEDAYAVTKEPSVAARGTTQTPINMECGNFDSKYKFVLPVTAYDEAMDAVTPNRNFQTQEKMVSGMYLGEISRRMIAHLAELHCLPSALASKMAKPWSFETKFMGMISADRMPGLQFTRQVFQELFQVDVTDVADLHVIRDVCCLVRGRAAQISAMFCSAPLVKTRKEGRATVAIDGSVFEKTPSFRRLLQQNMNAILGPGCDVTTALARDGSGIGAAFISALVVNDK

Hexokinase [6] = target: T1, Hexokinase; assay: Inhibition of glycosomal Trypanosoma cruzi hexokinase in presence of D-glucose, 1 mM ATP and 3 mM MgCl2 by competitive inhibition assay
Summary of the method: (§2)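 Purified intact glycosomes from exponential-phase epimastigotes (latency typically >95%) were permeabilized with digitonin 25 µg mg-1 protein for 1 min, pelleted and resuspended in buffer A (sucrose 225 mM, KCl 20 mM, KH2PO4 10 mM, EDTA 5 mM, Tris-HCl 20 mM, MgCl2 1 mM, pH 7.2). Hexokinase was assayed by coupled NADP+ reduction at 340 nm. Against ATP: 2 mM D-glucose, 3 mM MgCl2. Against glucose: 1 mM ATP, 3 mM MgCl2. Kii and Kis were fitted.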

Trypanosoma cruzi [7] = assay: Effect on endogenous Ergosta-7-24(24')-dien-3beta-ol level in Trypanosoma cruzi epimastigotes at 20 uM; format: functional; summary of the method: as §1
Trypanosoma cruzi [8] = assay: Effect on endogenous Ergosta-5,7-dien-3beta-ol level in Trypanosoma cruzi epimastigotes at 20 uM; format: functional; summary of the method: as §1
Hexokinase [9] = target: T1, Hexokinase; assay: Inhibition of glycosomal Trypanosoma cruzi hexokinase in presence of D-glucose, 1 mM ATP and 3 mM MgCl2; summary of the method: as §2
Hexokinase [10] = target: T1, Hexokinase; assay: Inhibition of Trypanosoma cruzi hexokinase in presence of ATP, 2 mM D-glucose and 3 mM MgCl2
Summary of the method: (§3)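 Homogeneous hexokinase purified from exponential-phase epimastigotes. Activity measured spectrophotometrically by coupling to glucose-6-phosphate dehydrogenase and following NADP+ reduction at 340 nm; rates taken from the initial linear slope. Against ATP: 2 mM D-glucose, 3 mM MgCl2. Against D-glucose: 1 mM ATP, 3 mM MgCl2. Substrate and inhibitor were varied, and Kii and Kis were obtained from fitting plus secondary plots.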

Hexokinase [11] = target: T1, Hexokinase; assay: Inhibition of glycosomal Trypanosoma cruzi hexokinase in presence of ATP, 2 mM D-glucose and 3 mM MgCl2 by competitive inhibition assay; summary of the method: as §2
Hexokinase [12] = target: T1, Hexokinase; assay: Inhibition of Trypanosoma cruzi hexokinase in presence of D-glucose, 1 mM ATP and 3 mM MgCl2 by competitive inhibition assay; summary of the method: as §3
Trypanosoma cruzi [13] = assay: Inhibition of glucose consumption in Trypanosoma cruzi epimastigotes after 120 hrs; format: functional, organism-based
Summary of the method: (§4)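 Epimastigotes cultured in LIT medium at 28 °C with agitation, with or without 15 µM compound. Cell proliferation, medium glucose and ammonium (enzymatic assays) and medium pH were followed over time. Triplicates.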

Trypanosoma cruzi [14] = assay: Effect on glucose consumption in digitonin permeablized Trypanosoma cruzi; format: functional, organism-based
Summary of the method: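 Resuspended with PEP 6 mM, ADP 6 mM, NaHCO3 7 mM and L-malate 1 mM. Preincubated 60 min at 28 °C with varying compound concentrations before 3 mM D-glucose was added. Medium glucose was assayed enzymatically every 15 min; IC50 determined.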

Trypanosoma cruzi [15] = assay: Effect on endogenous 24-methyl-5,7,22-cholesta-trien-3beta-ol level in Trypanosoma cruzi epimastigotes at 20 uM; format: functional; summary of the method: as §1
Trypanosoma cruzi [16] = assay: Growth inhibition of Trypanosoma cruzi epimastigotes; format: functional, organism-based
Summary of the method: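 EP epimastigotes grown in LIT medium with 10% newborn calf serum at 28 °C, 120 rpm. Compound added from 100-fold stocks at 1-2 × 10^7 cells ml-1. Densities counted by particle counter and hemocytometer. Percent growth factor based on 96 h growth relative to untreated cells; IC50 from non-linear fit; MIC also reported. Triplicates.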

Trypanosoma cruzi [17] = assay: Reduction in proliferation of Trypanosoma cruzi epimastigotes at 15 uM; format: functional, organism-based; summary of the method: as §4
Trypanosoma cruzi [18] = assay: Inhibition of glucose consumption in Trypanosoma cruzi epimastigotes after 96 hrs; format: functional, organism-based; summary of the method: as §4
Hexokinase [19] = target: T1, Hexokinase; assay: Inhibition of glycosomal Trypanosoma cruzi hexokinase in presence of ATP, 2 mM D-glucose and 3 mM MgCl2; summary of the method: as §2
Hexokinase [20] = target: T1, Hexokinase; assay: Inhibition of Trypanosoma cruzi hexokinase in presence of D-glucose, 1 mM ATP and 3 mM MgCl2
Summary of the method: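 Hexokinase purified to homogeneity from exponential-phase T. cruzi epimastigotes. Activity was coupled to glucose-6-phosphate dehydrogenase and read as NADP+ reduction at 340 nm, with initial velocity taken from the slope, linear for at least 5 min. D-glucose was varied at fixed inhibitor levels with 1 mM ATP and 3 mM MgCl2. Kii and Kis came from fitting to a mixed-inhibition equation (intercept/slope secondary plots).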

Trypanosoma cruzi [21] = assay: Effect on endogenous 24-ethyl-5,7,22-cholesta-trien-3beta-ol level in Trypanosoma cruzi epimastigotes at 50 uM; format: functional; summary of the method: as §1
Trypanosoma cruzi [22] = assay: Effect on exogenous cholesterol level in Trypanosoma cruzi epimastigotes at 100 uM; format: functional; summary of the method: as §1
Trypanosoma cruzi [23] = assay: Effect on endogenous 24-ethyl-5,7-cholesta-dien-3beta-ol level in Trypanosoma cruzi epimastigotes at 50 uM; format: functional; summary of the method: as §1
Trypanosoma cruzi [24] = assay: Effect on exogenous cholesterol level in Trypanosoma cruzi epimastigotes at 50 uM; format: functional; summary of the method: as §1
Trypanosoma cruzi [25] = assay: Effect on endogenous 24-ethyl-5,7-cholesta-dien-3beta-ol level in Trypanosoma cruzi epimastigotes at 100 uM; format: functional; summary of the method: as §1

SMILES | Activity (Trypanosoma cruzi [1]) | Activity (Trypanosoma cruzi [2]) | Activity (Trypanosoma cruzi [3]) | Activity (Trypanosoma cruzi [4]) | pKi (Hexokinase [5]) | pKi (Hexokinase [6]) | Activity (Trypanosoma cruzi [8]) | pKi (Hexokinase [9]) | pKi (Hexokinase [10]) | pKi (Hexokinase [11]) | pKi (Hexokinase [12]) | pIC50 (Trypanosoma cruzi [14]) | Activity (Trypanosoma cruzi [15]) | pIC50 (Trypanosoma cruzi [16]) | MIC (Trypanosoma cruzi [16]) | Activity (Trypanosoma cruzi [17]) | pKi (Hexokinase [19]) | also measured
O=P(O)(O)C(Nc1cccc(Br)c1)P(=O)(O)O | 3.4% | 18.3% | 21.3% | 6% | 6.22 | 5.54 | 18% | 4.97 | 5.92 | 5.59 | 6.40 | 5.92 | 31% | 5.15 | 20 µM (≈ 6.92 µg/mL) | Active |  | Activity (Trypanosoma cruzi [7]): 2%; Activity (Trypanosoma cruzi [13]): Active
CCn1c2ccccc2c2cc(NC(P(=O)(O)O)P(=O)(O)O)ccc21 | 8.4% | 19.3% | 18.8% | 3.8% | 5.77 | 5.62 | 26.3% | 5.37 | 5.55 | 5.92 | 6.30 | 6.21 | 23.4% | 5.19 | 20 µM (≈ 7.69 µg/mL) | Active | 5.77 | Activity (Trypanosoma cruzi [18]): Active
O=P(O)(O)C(O)(Cc1ccncc1)P(=O)(O)O |  |  |  |  | 5.55 | 5.47 |  | 4.36 | 5.37 | 4.94 | 5.48 | 4.99 |  | 4.39 | 200 µM (≈ 56.6 µg/mL) |  | 4.98 | pKi (Hexokinase [20]): 5.22; Activity (Trypanosoma cruzi [21]): 14.6%; Activity (Trypanosoma cruzi [22]): 93.3%; Activity (Trypanosoma cruzi [23]): 14.5%; Activity (Trypanosoma cruzi [24]): 70.9%; Activity (Trypanosoma cruzi [25]): 6.7%
